{"source": "ChEMBL document CHEMBL4229301", "about": "“Open-source discovery of chemical leads for next-generation chemoprotective antimalarials” (2018)", "assay": "Luciferase/luciferin-expressing antifolate-resistant parasites were used to infect a culture of HepG2 cells that were pre-incubated with compounds. Infected hepatocytes emit light due to the luciferase reaction. Assay results are presented as the percent inhibition of light emission compared to control. […]", "format": "functional", "conditions": "Plasmodium berghei, sporozoite; for IC50: read-out: LUCIFERASE INFECTION ASSAY - IC50; for IC90: read-out: LUCIFERASE INFECTION ASSAY - IC90", "summary_of_the_method": "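HepG2-A16-CD81EGFP cells (3x10³/well) were seeded 20-26 h before infection, and compound was added 18 h before infection (0.5% DMSO final; library screened at 0.250-39 µM, average 10 µM). Each well received 1x10³ P. berghei GFP-Luc sporozoites from A. stephensi salivary glands, then plates were spun at 330xg for 3 min. After 48 h at 37°C, 5% CO₂, BrightGlo luminescence was read and normalized to 64 DMSO and 64 10 µM atovaquone wells.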", "key": {"[1]": {"conditions": "PBLUC_HILL_SLOPE 1.68, PBLUC_R_SQUARED 0.822"}, "[2]": {"conditions": "PBLUC_HILL_SLOPE 1.77, PBLUC_R_SQUARED 0.431"}, "[3]": {"conditions": "PBLUC_HILL_SLOPE 1.94, PBLUC_R_SQUARED 0.789"}}}
{"smiles": "c1ccc(CNc2nc(Nc3ccccc3)nc3ccccc23)cc1", "values": [{"measurement": "IC50", "setting": "[1]", "value": 0.476, "unit": "µM"}, {"measurement": "IC90", "setting": "[1]", "value": 1.76, "unit": "µM"}]}
{"smiles": "Cc1cc(Nc2ccc(Cl)cc2)n2nc(C(F)(F)F)nc2n1", "values": [{"measurement": "IC50", "setting": "[2]", "value": 1.54, "unit": "µM"}, {"measurement": "IC90", "setting": "[2]", "value": 5.32, "unit": "µM"}]}
{"smiles": "N=c1c2ccccc2nnn1-c1cccc(C(F)(F)F)c1", "values": [{"measurement": "IC50", "setting": "[3]", "value": 0.796, "unit": "µM"}, {"measurement": "IC90", "setting": "[3]", "value": 2.47, "unit": "µM"}]}
